Results: ChEMBL document CHEMBL1143580 (J Med Chem, 2005)
One block for each compound: values may come before it.

Legend:
Rattus norvegicus [1] = species: Rattus norvegicus; test: Amount of cGMP level in rat neostriatal membranes after incubation at 10 uM; assay type: functional
Method in brief: (§1)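 Rat striatal membranes in 0.1 M phosphate buffer pH 7.0 with MgCl2 and 2.25 mM IBMX at 37 °C; reaction started with 54 µM GTP, 60 min at 37 °C; compounds at 0.1, 1.0, 10 µM. Stopped with HCl, boiled 5 min, centrifuged, filtered; cGMP measured by reverse-phase HPLC at 254 nm against standards, confirmed by cGMP EIA; mean ± SEM of triplicates.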

Rattus norvegicus [2] = species: Rattus norvegicus; test: Amount of cGMP level in rat neostriatal membranes after incubation at 0.1 uM; assay type: functional; method in brief: as §1
Rattus norvegicus [3] = species: Rattus norvegicus; test: Amount of cGMP level in rat neostriatal membranes after incubation at 1.0 uM; assay type: functional; method in brief: as §1
[4] = Inhibitory constant for [3H]YM-09151-2 binding to Dopamine receptor D2-like in porcine striatal membranes; assay type: cell membranes, Sus scrofa, Striatum, Membrane
Rattus norvegicus [5] = species: Rattus norvegicus; test: Amount of cAMP level in rat neostriatal membranes after incubation at 100 uM; assay type: functional
Method in brief: (§2)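 Rat striatal membranes; adenylyl cyclase reaction in 0.1 M Tris-HCl pH 8.3, 10 mM MgCl2, 0.1 M KCl, 37 °C, 60 min; compounds at 1, 10, 100 µM. Stopped with HCl (final 0.01 M) plus 5 min boiling, centrifuged, filtered. cAMP quantified by reverse-phase HPLC at 254 nm against standards, confirmed by cAMP EIA; pmol/mg protein, mean ± SEM of triplicates.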

Rattus norvegicus [6] = species: Rattus norvegicus; test: Amount of cAMP level in rat neostriatal membranes after incubation at 1 uM; assay type: functional; method in brief: as §2
Rattus norvegicus [7] = species: Rattus norvegicus; test: Amount of cAMP level in rat neostriatal membranes after incubation at 10 uM; assay type: functional; method in brief: as §2
[8] = Inhibitory constant for [3H]YM-09151-2 binding to Dopamine receptor D2-like in porcine striatal membranes; NA= not active until 1e-5M; assay type: cell membranes, Sus scrofa
[9] = biological target: Adenylate cyclase type 2 (Rattus norvegicus) (UniProt P26769); test: Inhibition of basal striatal adenylyl cyclase activity in rat neostriatal membrane at 100 uM; assay type: functional, cell membranes
Method in brief: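 Rat striatal membranes incubated 60 min at 37 °C in 0.1 M Tris-HCl pH 8.3, 10 mM MgCl2, 0.1 M KCl. Reaction stopped with HCl (0.01 M final) and 5 min boiling. Filtered supernatant analysed for cAMP by reverse-phase HPLC at 254 nm against standards, confirmed by cAMP EIA. Tested at 1, 10 and 100 µM. Triplicates reported as mean ± SEM.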

Rattus norvegicus [10] = species: Rattus norvegicus; test: Amount of cGMP in rat neostriatal membranes after incubation at 10 uM; assay type: functional; method in brief: as §1
Rattus norvegicus [11] = species: Rattus norvegicus; test: Amount of cGMP in rat neostriatal membranes after incubation at 0.1 uM; assay type: functional; method in brief: as §1
Rattus norvegicus [12] = species: Rattus norvegicus; test: Amount of cGMP in rat neostriatal membranes after incubation at 1.0 uM; assay type: functional; method in brief: as §1
Rattus norvegicus [13] = species: Rattus norvegicus; test: Decrease of basal cAMP concentration mediated by striatal adenylyl cyclase activity in rat neostriatal membrane at 100 uM; assay type: functional; method in brief: as §2
[14] = Inhibitory constant for Dopamine receptor D1-like
[15] = Inhibitory constant for Dopamine receptor D2-like

Adenylate cyclase type 2 (Rattus norvegicus), sequence (P26769 whole entry): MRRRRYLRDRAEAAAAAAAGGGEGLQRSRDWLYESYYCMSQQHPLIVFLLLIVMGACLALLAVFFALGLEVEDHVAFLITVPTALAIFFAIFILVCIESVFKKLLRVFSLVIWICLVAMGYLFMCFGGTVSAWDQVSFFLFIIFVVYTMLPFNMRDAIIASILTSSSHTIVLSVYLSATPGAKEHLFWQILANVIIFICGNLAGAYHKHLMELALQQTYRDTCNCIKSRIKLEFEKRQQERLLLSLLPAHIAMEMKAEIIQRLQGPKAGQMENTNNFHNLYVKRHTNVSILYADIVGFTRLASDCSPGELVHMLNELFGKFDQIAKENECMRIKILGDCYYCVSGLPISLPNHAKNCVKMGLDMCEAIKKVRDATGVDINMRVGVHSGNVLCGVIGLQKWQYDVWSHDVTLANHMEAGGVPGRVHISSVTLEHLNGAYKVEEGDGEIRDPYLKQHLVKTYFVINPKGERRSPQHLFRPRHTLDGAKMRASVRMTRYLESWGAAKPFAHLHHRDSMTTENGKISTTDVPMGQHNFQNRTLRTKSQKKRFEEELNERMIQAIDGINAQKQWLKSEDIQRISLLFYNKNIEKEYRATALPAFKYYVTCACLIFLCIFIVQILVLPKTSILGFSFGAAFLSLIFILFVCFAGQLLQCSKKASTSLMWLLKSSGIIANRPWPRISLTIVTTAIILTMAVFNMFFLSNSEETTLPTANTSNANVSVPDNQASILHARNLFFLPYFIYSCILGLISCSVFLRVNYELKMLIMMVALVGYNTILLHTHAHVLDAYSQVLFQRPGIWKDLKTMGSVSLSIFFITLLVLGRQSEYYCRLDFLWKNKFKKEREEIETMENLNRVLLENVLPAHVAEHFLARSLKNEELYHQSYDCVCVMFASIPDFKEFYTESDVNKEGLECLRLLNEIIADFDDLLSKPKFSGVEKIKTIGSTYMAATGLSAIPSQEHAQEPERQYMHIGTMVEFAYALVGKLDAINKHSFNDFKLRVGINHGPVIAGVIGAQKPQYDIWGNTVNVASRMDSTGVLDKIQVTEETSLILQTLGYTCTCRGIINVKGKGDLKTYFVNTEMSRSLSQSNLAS

SMILES: Oc1cc2c(cc1O)C(c1ccccc1)CNCC2 (stereo not drawn)
- cGMP content (pmol/mg protein) (Rattus norvegicus [1]): 18.2
- cGMP content (pmol/mg protein) (Rattus norvegicus [2]): 12.4
- cGMP content (pmol/mg protein) (Rattus norvegicus [3]): 17.4

SMILES: CCCN(CCC)[C@@H]1Cc2cc(O)c(F)cc2[C@H]1c1ccccc1
- Ki [4]: 12000 nM

SMILES: COc1cc2c(cc1F)C[C@@H](N)[C@@H]2c1ccccc1
- Ki [4]: 17000 nM

SMILES: CN[C@@H]1Cc2cc(F)c(O)cc2[C@H]1c1ccccc1
- Ki [4]: 5100 nM

SMILES: Br.CN(C)[C@@H]1Cc2cc(O)c(F)cc2[C@H]1c1ccccc1
- Ki [8]: Not Active

SMILES: CCCN(CCc1ccccc1)CCc1cccc(O)c1
- cAMP content (pmol/mg protein) (Rattus norvegicus [5]): 79.3
- cGMP content (pmol/mg protein) (Rattus norvegicus [1]): 3.78
- cGMP content (pmol/mg protein) (Rattus norvegicus [2]): 10.4
- cGMP content (pmol/mg protein) (Rattus norvegicus [3]): 7.45
- cAMP content (pmol/mg protein) (Rattus norvegicus [6]): 104
- cAMP content (pmol/mg protein) (Rattus norvegicus [7]): 93.1
- inhibition [9]: 25%

SMILES: CCN1CCCC1CNC(=O)c1cc(S(N)(=O)=O)ccc1OC (stereo not drawn)
- cGMP content (pmol/mg protein) (Rattus norvegicus [1]): 17.7
- cGMP content (pmol/mg protein) (Rattus norvegicus [2]): 12.5
- cGMP content (pmol/mg protein) (Rattus norvegicus [3]): 17.3

SMILES: NCCc1ccc(O)c(O)c1
- cAMP content (pmol/mg protein) (Rattus norvegicus [5]): 85.6
- cGMP content (pmol/mg protein) (Rattus norvegicus [1]): 4.02
- cGMP content (pmol/mg protein) (Rattus norvegicus [2]): 11.7
- cGMP content (pmol/mg protein) (Rattus norvegicus [3]): 6.15
- cAMP content (pmol/mg protein) (Rattus norvegicus [6]): 95.1
- cAMP content (pmol/mg protein) (Rattus norvegicus [7]): 89.8

SMILES: N[C@@H]1Cc2cc(F)c(O)cc2[C@H]1c1ccccc1
- Ki [4]: 19000 nM

SMILES: CN1CCc2cc(Cl)c(O)cc2[C@@H](c2ccccc2)C1
- cGMP content (pmol/mg protein) (Rattus norvegicus [10]): 6.15
- cGMP content (pmol/mg protein) (Rattus norvegicus [11]): 11.5
- cGMP content (pmol/mg protein) (Rattus norvegicus [12]): 6.62

SMILES: COc1cc2c(cc1F)[C@@H](c1ccccc1)[C@H](N)C2
- Ki [4]: 12000 nM

SMILES: N[C@@H]1Cc2cc(O)c(F)cc2[C@H]1c1ccccc1
- Ki [4]: 15000 nM

SMILES: CN1CCc2cc(F)c(O)cc2C1C1(c2ccccc2Cl)CC1 (stereo not drawn)
- Ki [14]: 0.18 nM
- Ki [15]: 450 nM

More lines, main results first:

- Ki [4]: 270 nM
SMILES: CCCN(C)[C@@H]1Cc2cc(OC)c(F)cc2[C@H]1c1ccccc1
- cAMP content (pmol/mg protein) (Rattus norvegicus [5]): 84.6
- cGMP content (pmol/mg protein) (Rattus norvegicus [1]): 3.78
- cGMP content (pmol/mg protein) (Rattus norvegicus [2]): 11.2
- cGMP content (pmol/mg protein) (Rattus norvegicus [3]): 4.96
- cAMP content (pmol/mg protein) (Rattus norvegicus [6]): 105
- cAMP content (pmol/mg protein) (Rattus norvegicus [7]): 103

- Ki [4]: 920 nM
SMILES: CCCN(CCC)[C@@H]1Cc2cc(F)c(O)cc2[C@H]1c1ccccc1
- cGMP content (pmol/mg protein) (Rattus norvegicus [1]): 4.37
- cGMP content (pmol/mg protein) (Rattus norvegicus [2]): 11.6
- cGMP content (pmol/mg protein) (Rattus norvegicus [3]): 7.32

- Ki [4]: 4500 nM
SMILES: CN(C)[C@@H]1Cc2cc(F)c(O)cc2[C@H]1c1ccccc1

- Ki [4]: 310 nM
SMILES: C=CCN(C)[C@@H]1Cc2cc(OC)c(F)cc2[C@H]1c1ccccc1

- Ki [4]: 170 nM
SMILES: CCCN(CCC)[C@@H]1Cc2cc(F)c(OC)cc2[C@H]1c1ccccc1
- cGMP content (pmol/mg protein) (Rattus norvegicus [1]): 5.79
- cGMP content (pmol/mg protein) (Rattus norvegicus [2]): 10.6
- cGMP content (pmol/mg protein) (Rattus norvegicus [3]): 6.97

- Ki [4]: 4300 nM
SMILES: CN[C@@H]1Cc2cc(O)c(F)cc2[C@H]1c1ccccc1

- Ki [4]: 2600 nM
SMILES: CN[C@@H]1Cc2cc(F)c(OC)cc2[C@H]1c1ccccc1

- Ki [4]: 4300 nM
SMILES: COc1cc2c(cc1F)[C@@H](c1ccccc1)[C@H](N(C)C)C2

- Ki [4]: 1900 nM
SMILES: COc1cc2c(cc1F)C[C@@H](N(C)C)[C@@H]2c1ccccc1

- Ki [4]: 480 nM
SMILES: CCCN(C)[C@@H]1Cc2cc(F)c(OC)cc2[C@H]1c1ccccc1
- cGMP content (pmol/mg protein) (Rattus norvegicus [1]): 3.9
- cGMP content (pmol/mg protein) (Rattus norvegicus [2]): 10.4
- cGMP content (pmol/mg protein) (Rattus norvegicus [3]): 6.86

- Ki [4]: 640 nM
SMILES: C=CCN(C)[C@@H]1Cc2cc(F)c(OC)cc2[C@H]1c1ccccc1

- Ki [4]: 650 nM
- Decrease (Rattus norvegicus [13]): 30%
SMILES: CCCN(C)[C@@H]1Cc2cc(F)c(O)cc2[C@H]1c1ccccc1
- cAMP content (pmol/mg protein) (Rattus norvegicus [5]): 74.4
- cGMP content (pmol/mg protein) (Rattus norvegicus [1]): 1.78
- cGMP content (pmol/mg protein) (Rattus norvegicus [2]): 10.9
- cGMP content (pmol/mg protein) (Rattus norvegicus [3]): 5.79
- cAMP content (pmol/mg protein) (Rattus norvegicus [6]): 103
- cAMP content (pmol/mg protein) (Rattus norvegicus [7]): 93

- Ki [4]: 240 nM
SMILES: CCCN(C)[C@@H]1Cc2cc(O)c(F)cc2[C@H]1c1ccccc1
- cGMP content (pmol/mg protein) (Rattus norvegicus [1]): 5.56
- cGMP content (pmol/mg protein) (Rattus norvegicus [2]): 11.5
- cGMP content (pmol/mg protein) (Rattus norvegicus [3]): 7.45

- Ki [4]: 960 nM
SMILES: C=CCN(C)[C@@H]1Cc2cc(F)c(O)cc2[C@H]1c1ccccc1

- Ki [4]: 3100 nM
SMILES: CN[C@@H]1Cc2cc(OC)c(F)cc2[C@H]1c1ccccc1

- Ki [4]: 640 nM
SMILES: C=CCN(C)[C@@H]1Cc2cc(O)c(F)cc2[C@H]1c1ccccc1

- Ki [4]: 550 nM
SMILES: CCCN(CCC)[C@@H]1Cc2cc(OC)c(F)cc2[C@H]1c1ccccc1
